An excerpt weighted towards active compounds, which were near 2% of everything screened.
NS3 helicase inh: blocks Hepatitis C virus NS3 helicase unwinding. NS3 helicase DNA unwinding, Cy5 molecular beacon fluorescence. hit rate 0.56% among 290,000. inhibition, % at 10.9 µM;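 active = inhibition above the mean of all tested compounds plus 3 SD, set per campaign, cut at about 35% in these data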
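Measured by: Cy5 fluorescence, 0 and 60 min reads / Assay system: NS3 helicase fragment of HCV / Control set: low DMSO, high thioflavine S at 110 µM / Times: 1 h reaction at 25 °C, ATP-initiated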
FID counter: displaces DNA intercalator in HCV helicase counter-screen; DNA fluorescent intercalator displacement, fluorescence; inhibition, % at 7.9 µM; hit rate 0.17% among 290,000; in the data active = inhibition above about 37%;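 note: higher means more ethidium bromide displaced from hairpin DNA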
eIF4H inh: inhibitors of RNA binding by human eIF4H. eIF4H fluorescence polarization binding assay. inhibition, % at 35 µM. AID 2012. hit rate 0.94% among 290,000. Q15056;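 note: calls also rest on retests at 20 µM and on dose response follow-up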
MLLE-PAM2 inh: inhibitors of microRNA-mediated deadenylation, human PABP1 MLLE binding. P11940. GST-MLLE / FITC-PAM2 fluorescence polarization. inhibition, % at 20 µM. hit rate 0.36% among 360,000. AID 588489; in the data active = inhibition above about 35%, passing the limit was not always enough
PABP polyA inh: PABP-poly(A) binding inhibition. PABP-poly(A) RNA binding, fluorescence polarization. hit rate 1% among 290,000. P11940. inhibition, % at 35 µM. AID 2014;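 note: calls also rest on retests at 20 µM and on dose response follow-up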
HCV core dimer: HCV core protein dimerization inhibition; TR-FRET GST/Flag-core106 dimerization, 1536-well; inhibition, % at 5 µM; hit rate 0.33% among 300,000; AID 1899;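 active = inhibition above the mean of all tested compounds plus 3 SD, set per screening campaign, cut at about 45% in these data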
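Assay system: GST-tagged and Flag-tagged HCV core protein residues 1-106 / Times: compound-protein-antibody incubation 4 h at 22.5 °C / Signal: time-resolved FRET, ex 340 nm, em 617 and 671 nm / Evaluation: % inhibition based on acceptor/donor emission ratio / Benchmarks: wells lacking GST-core106 and wells with excess unlabelled core106 / Repeats: singlicate, one well per compound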
Numbers stand for hits; 0 = inactive; ? = inconclusive; - = no result given; + = active, no number. Unless noted, the rule behind the calls is not given here.

SMILES	NS3 helicase inh	FID counter	eIF4H inh	MLLE-PAM2 inh	PABP polyA inh	HCV core dimer
O=c1[nH]c(=S)[nH]cc1Oc1ccc(Cl)cc1Cl	0	0	0	45.9	0	-
CC(=O)C1=C(C)NC(SCC(=O)Nc2nc3ccccc3s2)=C(C#N)C1c1ccc(Cl)cc1 (centres undefined)	0	0	0	0	0	0
CN(C)CCNc1cc(-c2ccncc2)nc2ccccc12	0	77	0	0	0	0
CC(=O)c1c(COC(=O)c2ccc(C)cc2)nc2ccccc2[n+]1[O-]	0	0	0	0	0	0
COC(=O)c1cc(NC(=O)Cn2c(=O)oc3ccccc32)cc(C(=O)OC)c1	0	0	0	0	0	0
CN(C)/N=C/C=C1\CC/C(=C\c2ccc(Br)cc2)C1=O	0	0	66.6	0	82.9	0
CC(C)(Oc1ccc(Cl)cc1)C(=O)NCc1ccc(S(N)(=O)=O)cc1	0	0	65.7	0	0	0
C[C@@H]1CCCCO[C@@H](CN(C)C(=O)CCCN(C)C)[C@@H](C)CN([C@H](C)CO)C(=O)c2cc(NC(=O)CCC(F)(F)F)ccc2O1	-	-	-	0	-	-
CCCCN(C(C)=O)C1CC(=O)N(c2ccc(OCCC)cc2)C1=O (centres undefined)	0	0	0	0	0	0
CN(Cc1ccc2c(c1)CCCN2C)C(=O)[C@H]1O[C@@H](n2ccc(=O)[nH]c2=O)[C@H](O)[C@@H]1O	-	-	-	47	-	-
Nc1c(C(=O)C2CC2)sc2nc(-c3cccs3)cc(C(F)(F)F)c12	0	0	94	0	0	0
CCNC(=S)NC(=NCc1cccnc1)Nc1nc(C)cc(C)n1	0	0	0	64.7	0	0
N#CC1=C(N)C(C#N)(C#N)C(c2cccnc2)C2CCCC=C12 (centres undefined)	0	0	120	-	0	0
Cc1ccc2[nH]c3c(=O)n(CC(=O)NCc4ccco4)ncc3c2c1	0	0	59	0	0	0
Nc1nc2ccc(S(=O)(=O)N3CCCCC3)cc2s1	0	0	0	42	0	0
CCOC(=O)N=Nc1c(O)n(C)c2ccccc12	0	0	0	0	0	0
Cc1nnc(NC(=O)c2sc3ccccc3c2Cl)s1	0	0	0	0	0	0
CCOc1ccc(C2C(C#N)=C(N)SC(N)=C2C#N)cc1OC	0	0	?	-	?	57
O=C(Oc1cccc2c(O)cccc12)c1ccco1	-	-	-	0	-	-
COc1ccc(OC)c(Nc2nc(NCCCN(C)C)nc(N)c2[N+](=O)[O-])c1	0	40.7	0	0	0	0
CN(CC(=O)Nc1ccc(F)c(F)c1F)C(=O)CCN1C(=O)C2CC=CCC2C1=O (centres undefined)	-	-	-	0	-	-
COc1ccc2c3c(cccc13)C(=O)N(O)C2=O	0	0	0	40	0	0
COc1ccccc1Nc1nc(N)nc(CN2CCCCC2)n1	0	0	2.7	0	88.7	0
N=c1n(CCN2CCCC2)c2ccccc2n1CC(O)c1ccc(Cl)c(Cl)c1 (centres undefined)	0	48.3	0	0	0	0
O=C(Cn1cc[n+](Cc2ccccc2)c1)c1ccc([N+](=O)[O-])cc1	0	43.6	0	0	0	0
SMILES	NS3 helicase inh	FID counter	eIF4H inh	MLLE-PAM2 inh	PABP polyA inh	HCV core dimer
CCCOc1ccc(N2C(=O)CC(NNC(=O)c3ccc(COc4ccccc4)o3)C2=O)cc1 (centres undefined)	0	0	0	0	62	0
C/C(=N\Nc1ccc(C(=O)O)cc1)c1ccc2c(c1)Nc1ccccc1S2	0	0	84	0	63	0
O=[N+]([O-])c1c(C(Cl)Cl)nn(-c2ccc(Cl)cc2)c1N1CCCCC1	0	0	0	0	0	0
O=C(CN1C(=O)c2ccccc2C1=O)C(O)CN1C(=O)c2ccccc2C1=O (centres undefined)	-	-	-	0	-	-
CC1CCN(CCc2nc3cc(NC(=O)COc4ccc(Cl)cc4)ccc3n2C)CC1	0	0	0	0	0	0
COc1cccc2cc(-c3nc4ccccc4[nH]3)c(=O)oc12	0	0	0	0	0	0
CCOc1ccc(NC(=S)N2CCC(C(=O)c3ccc(F)cc3)CC2)cc1	-	-	-	0	-	-
NNC(=O)c1nc[nH]c1C(=O)Nc1ccccc1[N+](=O)[O-]	0	0	55.3	0	66.4	0
CCc1ccccc1N=C1S/C(=C/c2ccccc2OCC(=O)N2CCOCC2)C(=O)N1C	0	0	0	0	0	0
CCCCCN(C(=O)CCC(=O)OCc1cccc(Br)c1)c1c(N)n(CCCC)c(=O)[nH]c1=O	-	-	-	0	-	0
CC1CCN(c2ccc(NC(=S)NC(=O)c3ccc(-c4cccc([N+](=O)[O-])c4)o3)cc2)CC1	0	0	0	40	0	0
O=S(=O)(c1ccc(=S)[nH]c1)N1CCOCC1	-	-	-	46.0	-	-
C=CCSC1=C(C#N)C(c2ccccc2OCC)C(C#N)C(=O)N1 (centres undefined)	0	0	0	41	0	0
CC(C)(C)Cc1c(-c2ccc(C#N)cc2)nc2ccc(Cl)cn12	-	-	-	0	-	-
CC(C)N(Cc1ccccc1)C(=S)NC(=O)C1(C)CC1(Cl)Cl (centres undefined)	0	0	0	0	0	0
CCOc1ccc(C(=O)NCC(=O)OCc2nnc(-c3ccccc3)o2)cc1OCC	-	-	-	0	-	-
Cc1cc(C)nc(NC(=S)Nc2cccc(F)c2)c1	0	0	0	0	0	0
Cc1ccc(S(=O)(=O)N2C[C@H]3C(=O)C[C@@H](c4ccccc4)N(S(=O)(=O)c4ccccc4[N+](=O)[O-])[C@H]3C[C@H]2c2ccccc2)cc1	-	-	-	0	-	-
CCOC(=O)C(=O)C1=C(N2CCOCC2)/C(=C\c2cccc([N+](=O)[O-])c2)CC1	0	0	0	0	+	0
CCC1CCCCN1Cc1ccc(CNS(=O)(=O)c2ccc3c(c2)oc(=O)n3C)o1 (centres undefined)	0	0	55.1	0	67.6	0
N#Cc1ccc(/C=C/C(=O)c2ccco2)cc1	0	0	0	0	0	0
[O-][n+]1c2ccccc2[n+]([O-])c2cc(O)ccc21	0	0	105.6	0	78.1	0
CCC1=NN2C(=N)/C(=C\c3cccn3-c3ccc(Cl)cc3)C(=O)N=C2S1	0	0	0	0	0	0
CC1=Nc2nc(N3CCCCC3)c(C#N)c3c4c(nc(c23)N1)N(c1ccc(C(C)C)cc1)C(=O)C4	0	0	?	0	0	46
CN(C)C(=S)NC(=S)Nc1ccc2ccccc2c1	-	-	-	0	-	-

Compound activity as filed in PubChem BioAssay.
